PPC-1+TRAIL kill – kills PPC-1 cancer cells in the presence of TRAIL. 220,000 compounds, 0.41% hits. AID 1443. PPC-1 cells + TRAIL, ATPLite viability luminescence. cell killing (% activity), % at 4 µM or 5 µM;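 active = cell killing above 50% in the first pass at 4 µM, then a duplicate retest at 5 µM averaging 50% or more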;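 also: plate controls were cells with TRAIL plus DMSO for no effect and medium-only wells lacking cells for full effect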
C8 TRAIL sens – sensitizes caspase-8 expressing cells to TRAIL. AID 624354. NB7+C8 cells + TRAIL, ATPlite viability luminescence. 360,000 compounds, 1% hits. inhibition (viability loss, TRAIL sensitization), % at 10 µM;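 active = compounds causing at least 50% loss of cell viability in the single-dose screen, relative to plate controls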
FLuc inh counter – counter-screen for luciferase assay inhibitors: firefly luciferase inhibition; inhibition, % at 10 µM; ATPLite firefly luciferase biochemical luminescence, 10 min; P08659; 200,000 compounds, 1.5% hits;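 active = inhibition above about 50% when tested at 10 µM, limit read from the data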
Target sequence (P08659 whole entry, looked up): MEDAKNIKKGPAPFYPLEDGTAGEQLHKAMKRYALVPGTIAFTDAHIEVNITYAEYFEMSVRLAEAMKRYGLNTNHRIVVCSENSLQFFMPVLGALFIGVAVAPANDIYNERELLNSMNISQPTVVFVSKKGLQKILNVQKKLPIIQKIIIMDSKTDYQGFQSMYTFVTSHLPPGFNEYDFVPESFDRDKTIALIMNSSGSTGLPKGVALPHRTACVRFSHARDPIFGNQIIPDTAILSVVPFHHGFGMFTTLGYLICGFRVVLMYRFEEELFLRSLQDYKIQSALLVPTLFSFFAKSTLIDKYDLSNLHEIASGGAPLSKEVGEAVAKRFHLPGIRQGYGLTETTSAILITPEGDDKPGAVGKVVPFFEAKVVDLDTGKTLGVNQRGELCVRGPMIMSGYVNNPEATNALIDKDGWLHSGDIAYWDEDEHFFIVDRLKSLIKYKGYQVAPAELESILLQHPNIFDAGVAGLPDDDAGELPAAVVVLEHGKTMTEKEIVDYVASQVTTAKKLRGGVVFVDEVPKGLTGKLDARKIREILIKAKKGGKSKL
STAT3 inh-1 – inhibitors of IL-6 induced STAT3 signaling; U3A cells, IL-6 STAT3-luciferase reporter, luminescence; host cell line lacks STAT1; inhibition, % at 5.5 µM; 190,000 compounds, 0.89% hits; AID 862;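 active = inhibition above the mean inhibition across all screened compounds plus 3 SD, cut at about 44% in these data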;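 also: 0% = DMSO only wells and 100% = 100 µM nifuroxazide control wells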
FLuc stim CS – affects firefly luciferase, flagging false hits in luciferase stimulation screens; ATPlite luciferase biochemical, luminescence, 10 min; 0 = ATP-free wells, 1 = DMSO control; activation factor at 10 µM; 200,000 tested, under 10 active;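 active = luciferase activation factor, scaled between plate controls, of at least 2 with compound at 10 µM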
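Assay system: Luciferase/luciferin reagent mix; Medium: PBS as buffer for the ATP substrate; Dosing: test compounds dosed from 2 mM stocks in 100% DMSO; Times: 10 min, room temperature; Signal: luminescence from luciferase reaction; Read-out: luciferase activation; Controls: No-ATP low control, compound-free enzyme-plus-ATP high control.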
HSP90 refold inh – inhibitors of HSP90 luciferase refolding in rabbit reticulocyte lysate; luciferase refolding luminescence, 3 h; inhibition, % at 5.6 µM; 290,000 compounds, 0.91% hits;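 active = inhibition above the screen-wide mean plus 3 SD, computed separately per campaign, cut at about 16% in these data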;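 also: 0% = DMSO wells and 100% = 60 µM geldanamycin wells; inhibitors lower the luminescence because luciferase stays unfolded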
STAT3 inh-2 – confirmation of STAT3 signaling inhibitors; 1,200 compounds, 45% hits; inhibition, % at 5.7 µM; U3A cells, IL-6 STAT3 luciferase reporter, luminescence; cell line lacks STAT1; shares compounds with STAT3 inh-1; AID 1265;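 active = inhibition above the hit cutoff computed for the primary STAT3 screen, cut at about 44% in these data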;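 also: 0% = IL-6 plus DMSO and 100% = IL-6 plus nifuroxazide control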
NFkB inh STAT3ct – counter-screen for STAT3 inhibitors: NF-kappaB inhibition. shares compounds with STAT3 inh-1. HEK293T NF-kB luciferase reporter, TNF-alpha induced. inhibition, % at 5.7 µM. 1,200 compounds, 36% hits. AID 1308;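 active = inhibition above the mean of solvent-only control wells plus 3 SD, cutoff set per campaign, cut at about 13% in these data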;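 also: 0% = TNF-alpha with DMSO and 100% = TNF-alpha with MG high control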
STAT1 inh 2 – inhibits STAT1, counter-screen to STAT3 inhibitors. 1,200 compounds, 27% hits. NIH 3T3 STAT1-luciferase reporter, IFN-gamma induced, luminescence. inhibition, % at 5.7 µM. shares compounds with STAT3 inh-1;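 active = inhibition above the mean plus 3 SD of solvent-only control wells, limit set per screening run, cut at about 16% in these data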;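 also: 0% = DMSO with IFN-gamma and 100% = nifuroxazide control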
Active calls of the source: *; / = no result shown. Rows were chosen to be rich in hits. Some 2.2% of all compounds tested hit in one or more screens of this group.

SMILES	PPC-1+TRAIL kill	C8 TRAIL sens	FLuc inh counter	STAT3 inh-1	FLuc stim CS	HSP90 refold inh	STAT3 inh-2	NFkB inh STAT3ct	STAT1 inh 2
Cc1ccc(/C(C#N)=C\c2ccc(N3CCOCC3)o2)cc1	-5	0	15	-17	0.8	-2	/	/	/
COc1ccc(CC(=O)Nc2cccc(-c3nnc(-c4cccc(C)c4)o3)c2)cc1OC	26	3	0	44*	1	1	62*	12	-3
CCn1c(P(C)(=O)O)nc2cc(NC(=O)c3ccccc3Cl)ccc21	-1	5	-7	-3	1.1	-1	/	/	/
O=c1[nH]c(SCc2cccc(Cl)c2)nc2ccccc12	8	1	-5	8	1	-4	/	/	/
O=C(O)c1c[nH]c2ccc([N+](=O)[O-])cc2c1=O	/	3	/	/	/	/	/	/	/
Clc1ccc2nc(-c3ccc(Br)s3)cn2c1	40	59*	78*	58*	0.2	11	-31	-34	-140
C=CCN=C1NN=C(c2cc(C)n(CC=C)c2C)CS1	3	52*	92*	74*	0.1	5	50*	26*	2
CCc1nnc(NC(=O)c2ccc3nc(CC)c(CC)nc3c2)s1	18	-1	9	4	0.9	1	/	/	/
O=C(NCc1cccc(Cl)c1)c1cc(COc2ccc3ncccc3c2)on1	5	31	-8	45*	1.1	6	62*	15*	21*
CCOC(=O)C1=CCN(S(=O)(=O)c2ccccc2Br)C1c1ccccc1 (stereo unspecified)	/	-1	/	/	/	/	/	/	/
CCOc1cc(C(=O)OCC(=O)c2cc(C)n(CC3CCCO3)c2C)ccc1OCC(=O)N1CCOCC1 (stereo unspecified)	2	2	16	0	0.8	2	/	/	/
CCOC(=O)C1CCCN(C(=S)NC(=O)c2cc(Br)ccc2Cl)C1 (stereo unspecified)	/	-12	/	/	/	/	/	/	/
O=c1c2ccccc2nc(N/N=C/c2ccc(O)cc2)n1O	2	62*	94*	52*	0.1	0	31	16*	34*
COC(=O)c1ccc(C(NC(=O)OCc2ccccc2)/C(F)=C/[C@@H](C)C(=O)NCc2ccc(OC)c(OC)c2)cc1 (stereo partly specified)	8	10	-7	-1	1.1	1	/	/	/
CCn1nccc1NC(=O)c1csc([C@H]2C[C@H](O)[C@@H](CO)O2)n1	/	-6	/	/	/	/	/	/	/
Cc1cc(OCC(=O)Nc2ccncc2)ccc1Br	18	4	-2	57*	1	-4	52*	-4	0
Cc1sc2ncnc(NCCc3ccc(S(N)(=O)=O)cc3)c2c1C	32	28	-7	74*	1.1	-2	80*	29*	30*
Cc1cc(C)c(NC(=O)CN(C)C(=O)CCC(=O)c2ccc(C)s2)c(C)c1	/	-6	/	/	/	/	/	/	/
CCOc1ccc2nc3sc(C(=O)N4CCOCC4)c(N)c3cc2c1	/	-2	36	56*	0.6	-8	2	-6	-8
O=C(NCCCN1CCCC1=O)c1nnc(Cc2c(F)cccc2Cl)o1	5	-11	-2	4	1	3	/	/	/
CCCCNc1cc(C)nc(NCc2ccccc2)n1	20	8	-3	44*	1	6	35	13*	27*
c1ccc2c(c1)OCC(CNc1ncnc3sccc13)O2 (stereo unspecified)	26	35	-2	84*	1	-1	87*	32*	20*
COC(=O)[C@@]12C[C@@H](CC(=O)NCc3cccc4ccccc34)C(=O)N(Cc3ccccc3)C1=CCC(C)(C)C2	/	11	/	/	/	/	/	/	/
Nc1ccc(-c2cnc3ccccc3n2)cc1	/	-6	/	/	/	/	/	/	/
COc1cc(NC(=O)Cc2nn(C)c(=O)c3ccccc23)cc(OC)c1	8	2	-7	48*	1.1	-6	35	7	17*
SMILES	PPC-1+TRAIL kill	C8 TRAIL sens	FLuc inh counter	STAT3 inh-1	FLuc stim CS	HSP90 refold inh	STAT3 inh-2	NFkB inh STAT3ct	STAT1 inh 2
C/C(=N\Nc1nc(C)cc(C)n1)c1ccc(N2CCOCC2)cc1	15	2	1	10	1	0	/	/	/
Cc1nn(C)c(C)c1CN(Cc1nc(CCC(C)C)no1)C(C)C	0	41	-1	76*	1	-4	78*	27*	20*
N#Cc1cc2c(nc1SC1CC(=O)N(c3ccccc3)C1=O)CCC2 (stereo unspecified)	-6	26	-1	64*	1	3	27	41*	-41
COc1ccc(NS(=O)(=O)c2cccc(NC(=O)c3ccc(Cl)nc3)c2)cc1	27	30	-5	86*	1.1	2	84*	38*	24*
Cc1cccc2cc(-c3ccccc3)c(-c3ccccc3)c[n+]12	11	-3	-6	46*	1.1	-4	19	-10	1
CC1C/C(=C/c2ccccn2)C(=O)/C(=C/c2ccccn2)C1 (stereo unspecified)	23	-61	-4	56*	1	1	36	-19	-45
Cc1ccc(C(=O)/C=C/Nc2ccc3c(c2)OCO3)cc1	50	61*	80*	56*	0.2	2	2	-27	-142
Clc1ccc(OCCN2CCN(c3ncnc4sccc34)CC2)cc1	24	20	-7	89*	1.1	-1	88*	34*	23*
O=C(Nc1ccc2c(c1)CCC2)C1CCN(c2c3c(nc4ncnn24)CCC3)CC1	4	43	-5	24	1	2	/	/	/
Cc1ccccc1OCCCCn1cnc2ccccc21	16	12	1	61*	1	0	52*	12	14
COCCN(CCOC)C(=O)COC(=O)c1cc([N+](=O)[O-])ccc1Cl	11	-6	/	/	/	-4	/	/	/
CC1(C(=O)NS(C)(=O)=O)CCN1C(=O)Cc1ccc(-c2ccccc2)cc1 (stereo unspecified)	/	8	/	/	/	/	/	/	/
COc1ccc(CNC(=O)C/C(C)=N/NC(=O)COc2ccccc2)cc1	-10	-6	-11	4	1.1	-4	/	/	/
Cn1nc(CC(=O)N2CCN(c3ccccc3)CC2)c2ccccc2c1=O	15	13	2	4	1	3	/	/	/
Cc1ccc(Oc2ccc(C(=O)NCc3ccncc3)cc2)cc1	18	35	-4	52*	1	-1	44*	11	7
COc1ccc(C)cc1NC(=O)C(=O)NNC(=O)c1ccco1	2	32	-7	22	1.1	-2	/	/	/
COc1ccc(C=NNC(=S)NN=Cc2ccc(OC)c(OC)c2)cc1OC	/	12	/	/	/	/	/	/	/
